In ChEMBL document CHEMBL1275429, “Pharmacodynamic characterization of ceftobiprole in experimental pneumonia caused by phenotypically diverse Staphylococcus aureus strains” (Antimicrob Agents Chemother, 2008):
≈ marks a conversion by molar mass, not a printed value.

Assays:
[1] = Cmax in neutropenic BALB/cAnNCr mouse infected with Staphylococcus aureus at 25 mg/kg, sc administered as single dose after 6 hrs of infection; format: ADME, organism-based; design: dose 25 mg/kg, route subcutaneous; conditions: in vivo
How it was run: (§1)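 Neutropenic female mice (cyclophosphamide i.p. 250 mg/kg day −4, 100 mg/kg day −1) with HA-MRSA 56 pneumonia (oral inoculum, 10^7 CFU/ml in 3% mucin). Single s.c. dose in sterile water. Plasma by intracardiac puncture at 0.25–4 h, six mice per time point, stabilized with citric acid. Assayed by validated HPLC (LOQ 0.01 µg/ml). Parameters from one-compartment analysis.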

[2] = system: Staphylococcus aureus; experiment: Antimicrobial activity against hospital acquired methicillin-resistant Staphylococcus aureus 152 infected in BALB/cAnNCr mouse assessed as decrease in bacterial density in lungs at 1 to 25 mg/kg, sc administered as 1 to 5 times/day after 24 hrs […] relative to control; format: functional; conditions: route subcutaneous
How it was run: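 Female BALB/cAnNCr mice (7–9 weeks) were made neutropenic with cyclophosphamide i.p. at 250 mg/kg on day −4 and 100 mg/kg on day −1. Under isoflurane, mice received an oral inoculum in 3% mucin/saline, with nostrils blocked until aspiration. Drug (1–25 mg/kg s.c., once to five times daily, water vehicle) or sham started 6 h post-inoculation. Lungs were harvested at 24 h, homogenized and plated on blood and Columbia agar at 35°C. Mean log10 CFU/ml was compared with the 0-h untreated baseline; 5 mice per group.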

[3] = Elimination clearance in neutropenic BALB/cAnNCr mouse infected with Staphylococcus aureus at 2.5 mg/kg, sc administered as single dose after 6 hrs of infection; format: ADME, organism-based; design: dose 2.5 mg/kg, route subcutaneous; conditions: in vivo
How it was run: (§2)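 Female BALB/cAnNCr mice (7-9 weeks, 15-22 g) made neutropenic with cyclophosphamide, 250 mg/kg i.p. on day -4 and 100 mg/kg i.p. on day -1. Infected by oral aspiration of HA-MRSA 56 (10^7 CFU/ml in 3% mucin/saline). Single s.c. dose in sterile water given 6 h post-challenge. Plasma (EDTA, citric acid-stabilized) taken at 0.25-4 h, six mice per time point. Assayed by validated HPLC (LOQ 0.01 µg/ml); one-compartment analysis.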

[4] = system: Staphylococcus aureus; experiment: Antimicrobial activity against Staphylococcus aureus infected in BALB/cAnNCr mouse assessed as decrease in bacterial density in lungs relative to control at 1 to 25 mg/kg, sc administered as 1 to 5 times/day after 24 hrs […]; format: functional; conditions: dose mg/kg 1-5; route subcutaneous
How it was run: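 Neutropenic mice given oral S. aureus inoculum (10^7 CFU/ml in 3% mucin). s.c. dosing of 1–25 mg/kg, once to five times daily, began 6 h post-infection and ran 24 h, five mice per group, with sham-treated controls. Lung homogenates were plated on blood and Columbia agar at 35°C up to 48 h. Log10 CFU/ml at 24 h was compared with untreated controls.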

[5] = fT>MIC required for stasis inhibition of Staphylococcus aureus infection in neutropenic BALB/cAnNCr mouse; format: functional
[6] = fCmax/MIC required for 80% inhibition of Staphylococcus aureus infection in neutropenic BALB/cAnNCr mouse; format: functional
[7] = system: Staphylococcus aureus; experiment: Antimicrobial activity against methicillin-susceptible Staphylococcus aureus ATCC 25923 by broth microdilution method; format: functional
How it was run: (§3)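 Broth microdilution run in triplicate following CLSI guidelines. Isolates were stored at –80°C in double-strength skim milk and subcultured twice on Trypticase soy agar with 5% sheep blood before testing.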

[8] = AUC (0 to infinity) in neutropenic BALB/cAnNCr mouse infected with Staphylococcus aureus at 10 mg/kg, sc administered as single dose after 6 hrs of infection; format: ADME, organism-based; design: time infinity, dose 10 mg/kg, route subcutaneous; conditions: plasma; how it was run: as §1
[9] = fT>MIC required for 50% inhibition of methicillin-susceptible Staphylococcus aureus 29213 infection in neutropenic BALB/cAnNCr mouse; format: functional
[10] = Elimination half life in neutropenic BALB/cAnNCr mouse infected with Staphylococcus aureus at 2.5 mg/kg, sc administered as single dose after 6 hrs of infection; format: ADME, organism-based; design: dose 2.5 mg/kg, route subcutaneous; conditions: in vivo; how it was run: as §2
[11] = system: Staphylococcus aureus; experiment: Antimicrobial activity against community acquired methicillin-resistant Staphylococcus aureus 146 by broth microdilution method; format: functional; how it was run: as §3
[12] = fT>MIC required for 80% inhibition of community acquired methicillin-resistant Staphylococcus aureus 144 infection in neutropenic BALB/cAnNCr mouse; format: functional
How it was run: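 Same neutropenic murine pneumonia model, with 24-h lung log10 CFU change (5 mice per group; 1–25 mg/kg s.c., 1–5 times daily). […] ED50, ED80 and stasis exposures were taken from a sigmoid Emax fit for each isolate.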

[13] = Tmax in neutropenic BALB/cAnNCr mouse infected with Staphylococcus aureus at 10 mg/kg, sc administered as single dose after 6 hrs of infection; format: ADME, organism-based; design: dose 10 mg/kg, route subcutaneous; conditions: in vivo; how it was run: as §1
[14] = fT>MIC required for 80% inhibition of methicillin-susceptible Staphylococcus aureus […] infection in neutropenic BALB/cAnNCr mouse; format: functional
[15] = fT>MIC required for 50% inhibition of Staphylococcus aureus infection in neutropenic BALB/cAnNCr mouse; format: functional
[16] = system: Mus musculus; experiment: Volume of distribution in neutropenic BALB/cAnNCr mouse infected with Staphylococcus aureus at 2.5 mg/kg, sc administered as single dose after 6 hrs of infection; format: ADME, organism-based; design: dose 2.5 mg/kg, route subcutaneous; conditions: in vivo; how it was run: as §2
[17] = fT>MIC required for 80% inhibition of Staphylococcus aureus infection in neutropenic BALB/cAnNCr mouse; format: functional

Nc1nc(/C(=N/O)C(=O)N[C@@H]2C(=O)N3C(C(=O)O)=C(/C=C4\CCN([C@@H]5CCNC5)C4=O)CS[C@H]23)ns1 [CEFTOBIPROLE]
Cmax [1]: 38.6 µg/mL | log10cfu [2]: 3.8 | CL/F [3]: 0.97 L/h/kg | log10cfu [4]: 2.5 | fT>MIC [5]: 11% | fCmax/MIC [6]: 2 | MIC [7]: 0.25 mg/L (≈ 0.468 µM) | AUC(0-inf) [8]: 15.8 µg·h/mL | fT>MIC [9]: 14.8% | half-life [10]: 27 min | MIC [11]: 2 mg/L (≈ 3.74 µM) | fT>MIC [12]: 14.3% | Tmax [13]: 9 min | fT>MIC [14]: 19.5% | fT>MIC [15]: 12% | Vd [16]: 0.63 L/kg | fT>MIC [17]: 17%
